These results are taken from ChEMBL document CHEMBL1649436, “Antiviral activity of MK-4965, a novel nonnucleoside reverse transcriptase inhibitor” (Antimicrob Agents Chemother, 2009).

The test system of series [1] is Human immunodeficiency virus 1. Briefly: Antiviral activity against HIV1 clade B harboring mutant reverse transcriptase relative to HIV1 CNDO with wild type reverse transcriptase. It is filed as functional.
For series [2], the system named is Human immunodeficiency virus 1. In words: Antiviral activity against HIV1 CRF02_AG harboring mutant reverse transcriptase relative to HIV1 CNDO with wild type reverse transcriptase. It is filed as functional. In short, it runs like this:
(§1)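 Single-cycle PhenoScreen assay run by Monogram Biosciences, using viruses carrying RT sequences from clinical isolates, subtypes/CRFs or PI/NRTI-resistant clade B viruses; nine serial drug concentrations; activity expressed relative to drug-sensitive reference strain CNDO (protease and RT from NL4-3), with multidrug-resistant MDRC4 as assay-performance control.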

Series [3] relates to Human immunodeficiency virus 1. Briefly: Antiviral activity against HIV1 CRF01_AE harboring mutant reverse transcriptase relative to HIV1 CNDO with wild type reverse transcriptase. It is filed as functional. In short, it runs like this:
as §1

Series [4] concerns Human immunodeficiency virus 1. In words: Antiviral activity against HIV1 clade A harboring mutant reverse transcriptase relative to HIV1 CNDO with wild type reverse transcriptase. It is filed as functional.
Series [5] has as its system Human immunodeficiency virus 1. Briefly: Antiviral activity against HIV1 CRF17_BF harboring mutant reverse transcriptase relative to HIV1 CNDO with wild type reverse transcriptase. The format is functional. The procedure, abridged:
as §1

Series [6] relates to Human immunodeficiency virus 1. In words: Antiviral activity against HIV1 clade C harboring mutant reverse transcriptase relative to HIV1 CNDO with wild type reverse transcriptase. The format is functional.
The test system of series [7] is Human immunodeficiency virus 1. In words: Antiviral activity against HIV1 clade D harboring mutant reverse transcriptase relative to HIV1 CNDO with wild type reverse transcriptase. The format is functional.
Series [8] relates to Human immunodeficiency virus 1. Briefly: Antiviral activity against HIV1 clade F1 harboring mutant reverse transcriptase relative to HIV1 CNDO with wild type reverse transcriptase. It is filed as functional.
The subject of series [9] is Human immunodeficiency virus 1. Briefly: Antiviral activity against HIV1 clade G harboring mutant reverse transcriptase relative to HIV1 CNDO with wild type reverse transcriptase. The format is functional.
Series [10] relates to Human immunodeficiency virus 1. Briefly: Antiviral activity against HIV1 clade H harboring mutant reverse transcriptase relative to HIV1 CNDO with wild type reverse transcriptase. The format is functional.
Series [11] concerns Human immunodeficiency virus 1. Briefly: Antiviral activity against PI-resistant HIV1 harboring mutant reverse transcriptase relative to HIV1 CNDO with wild type reverse transcriptase. It is filed as functional. The procedure, abridged:
as §1

Series [12] has as its system Human immunodeficiency virus 1. In words: Antiviral activity against NRTI-resistant HIV1 harboring mutant reverse transcriptase relative to HIV1 CNDO with wild type reverse transcriptase. It is filed as functional. In short, it runs like this:
as §1

The subject of series [13] is Human immunodeficiency virus 1. Briefly: Antiviral activity against NRTI-, PI-resistant HIV1 harboring mutant reverse transcriptase relative to HIV1 CNDO with wild type reverse transcriptase. The format is functional. In short, it runs like this:
as §1

Series [14] concerns Human immunodeficiency virus 1. Briefly: Ratio of EC95 for HIV1 isolate R8 harboring reverse transcriptase K103N and Y181C mutant in presence of 50% human serum to EC95 for HIV1 isolate R8 harboring wild type reverse transcriptase in presence of 50% human serum. It is filed as functional. In short, it runs like this: (§2)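 Ratios of EC95 values from the MT-4 multiple-cycle assay: R8 variants infected 24 h at low MOI, then reseeded in RPMI 1640 with 10% FBS or 50% type AB human serum with threefold dilutions (833–0.32 nM) for 72 h; p24 by AlphaScreen; EC95 = lowest concentration cutting p24 ≥95% versus untreated controls.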

Series [15] relates to Human immunodeficiency virus 1. Briefly: Ratio of EC95 for HIV1 isolate R8 harboring reverse transcriptase K103N mutant in presence of 50% human serum to EC95 for HIV1 isolate R8 harboring wild type reverse transcriptase in presence of 50% human serum. The format is functional. In short, it runs like this: as §2
Series [16] relates to Human immunodeficiency virus 1. Briefly: Ratio of EC95 for HIV1 isolate R8 harboring reverse transcriptase Y181C mutant in presence of 50% human serum to EC95 for HIV1 isolate R8 harboring wild type reverse transcriptase in presence of 50% human serum. It is filed as functional. The procedure, abridged:
as §2

For series [17], the system named is Human immunodeficiency virus 1. In words: Antiviral activity against HIV1 isolate R8 harboring reverse transcriptase K103N and Y181C mutant infected in human MT4 cells assessed as inhibition of viral replication after 72 hrs in presence of 50% human serum. It is filed as functional. To be noted: Human immunodeficiency virus 1, isolate R8, MT4, 72 h. In short, it runs like this:
(§3)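 Multiple-cycle assay: MT-4 cells (2.5 × 10^5) infected with R8-based virus at low MOI, no inhibitor, 24 h at 37°C, 5% CO2; washed, reseeded at 5 × 10^4 cells in RPMI 1640 with 10% FBS or 50% type AB human serum; threefold serial dilutions from 833 nM to 0.32 nM; 72 h; p24 in medium by AlphaScreen; EC95 = lowest concentration giving ≥95% p24 reduction versus untreated.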

Series [18] has as its system Human immunodeficiency virus 1. In words: Antiviral activity against HIV1 isolate R8 harboring reverse transcriptase Y181C mutant infected in human MT4 cells assessed as inhibition of viral replication after 72 hrs in presence of 50% human serum. The format is functional. To be noted: Human immunodeficiency virus 1, isolate R8, MT4, 72 h. The procedure, abridged:
as §3

Series [19] concerns Human immunodeficiency virus 1. Briefly: Antiviral activity against HIV1 isolate R8 harboring reverse transcriptase K103N mutant infected in human MT4 cells assessed as inhibition of viral replication after 72 hrs in presence of 50% human serum. It is filed as functional. The conditions noted are these: Human immunodeficiency virus 1, isolate R8, MT4, 72 h. In short, it runs like this:
as §3

Series [20] deals with Human immunodeficiency virus 1. Briefly: Antiviral activity against HIV1 isolate R8 harboring wild type reverse transcriptase infected in human MT4 cells assessed as inhibition of viral replication after 72 hrs in presence of 50% human serum. It is filed as functional. To be noted: Human immunodeficiency virus 1, isolate R8, MT4, 72 h. In short, it runs like this:
as §3

The test system of series [21] is Human immunodeficiency virus 1. Briefly: Antiviral activity against HIV1 isolate R8 harboring reverse transcriptase K103N and Y181C mutant infected in human MT4 cells assessed as inhibition of viral replication after 72 hrs in presence of 10% FBS. It is filed as functional. To be noted: Human immunodeficiency virus 1, isolate R8, MT4, 72 h. The procedure, abridged:
as §3

The subject of series [22] is Human immunodeficiency virus 1. In words: Antiviral activity against HIV1 isolate R8 harboring reverse transcriptase Y181C mutant infected in human MT4 cells assessed as inhibition of viral replication after 72 hrs in presence of 10% FBS. The format is functional. To be noted: Human immunodeficiency virus 1, isolate R8, MT4, 72 h. In short, it runs like this: as §3

Series [23] has as its system Human immunodeficiency virus 1. Briefly: Antiviral activity against HIV1 isolate R8 harboring reverse transcriptase K103N mutant infected in human MT4 cells assessed as inhibition of viral replication after 72 hrs in presence of 10% FBS. It is filed as functional. The conditions noted are these: Human immunodeficiency virus 1, isolate R8, MT4, 72 h. In short, it runs like this:
as §3

For series [24], the system named is Human immunodeficiency virus 1. In words: Antiviral activity against HIV1 isolate R8 harboring wild type reverse transcriptase infected in human MT4 cells assessed as inhibition of viral replication after 72 hrs in presence of 10% FBS. The conditions noted are these: Human immunodeficiency virus 1, isolate R8, MT4, 72 h. The format is functional. The procedure, abridged:
as §3

Series [25] has as its system Human immunodeficiency virus 1. In words: Antiviral activity against HIV1 isolate R8 harboring reverse transcriptase L100I and K103N mutant relative to drug-sensitive HIV1 CNDO. The format is functional.
Series [26] has as its system Human immunodeficiency virus 1. In words: Antiviral activity against HIV1 isolate R8 harboring reverse transcriptase Y181C and K103N mutant relative to drug-sensitive HIV1 CNDO. It is filed as functional.
The subject of series [27] is Human immunodeficiency virus 1. In words: Antiviral activity against HIV1 isolate R8 harboring reverse transcriptase Y181I mutant relative to drug-sensitive HIV1 CNDO. The format is functional.
Series [28] deals with Human immunodeficiency virus 1. In words: Antiviral activity against HIV1 isolate R8 harboring reverse transcriptase F227C mutant relative to drug-sensitive HIV1 CNDO. The format is functional.
In series [29] the test system is Human immunodeficiency virus 1. Briefly: Antiviral activity against HIV1 isolate R8 harboring reverse transcriptase M230L mutant relative to drug-sensitive HIV1 CNDO. The format is functional.
Series [30] has as its system Human immunodeficiency virus 1. Briefly: Antiviral activity against HIV1 isolate R8 harboring reverse transcriptase K101P mutant relative to drug-sensitive HIV1 CNDO. It is filed as functional.
Series [31] deals with Plasma. Briefly: Plasma protein binding in HIV1 infected patient. The format is ADME, cell-free. To be noted: human.
Series [32] relates to Plasma. In words: Plasma protein binding in healthy human at 200 mg/kg. The format is ADME, organism-based. Set-up: dose 200 mg/kg. To be noted: in vivo.

As usually defined, the EC95 is the concentration needed for an effect of 95%.

For `C[C@H](Cn1cnc2c(N)ncnc21)OCP(=O)(O)O` [TENOFOVIR ANHYDROUS], the “fold change (FC)” value in [1] came to 0.94; in series [2], 0.93; in series [3], 0.78; in series [4] it was 0.95; in series [5], 0.83; in [6] it was 0.97. Moreover, the “fold change (FC)” value is 0.74 in series [7]; 0.96 in [8]; 0.96 in series [9]; 0.67 in [10]; 0.82 in [11]; 1.97 in [12]. Further, the “fold change (FC)” value in [13] is recorded as 2.43.
As to `Nc1ccn([C@@H]2CS[C@H](CO)O2)c(=O)n1` [LAMIVUDINE], the entries for the “fold change (FC)” value in [2], in series [5] and in series [13] were 1.31, 1.37 and 5.96, respectively.
As to `Cc1cc(C#N)cc(C)c1Oc1nc(Nc2ccc(C#N)cc2)nc(N)c1Br` [ETRAVIRINE], the “fold change (FC)” value in series [14] is 14; in [15] it was 1.1; in series [16], 7; in series [25], above 10; in [26] it was above 10; in series [27], above 10. Also, the fold change (FC) in series [28], in series [29] and in [30] was above 10 each time. Also, the EC95 in series [17] was 542 nM; in series [18] it was 266 nM; in [19], 43 nM; in series [20] it was 38 nM; in series [21] it was 56 nM; in series [22] it was 26 nM. Moreover, the EC95 was 6 nM in series [23] and 4 nM in [24]. The Activity in the series on Plasma [31] and in the series with Plasma [32] was above 99.5% throughout.
Turning to `O=C1Nc2ccc(Cl)cc2[C@@](C#CC2CC2)(C(F)(F)F)O1` [EFAVIRENZ], the 95% effect concentration (EC95) worked out at 3390 nM in [17]; 89 nM in series [18]; 1730 nM in [19]; 38 nM in [20]; 322 nM in [21]; 8.4 nM in series [22]. Moreover, the EC95 in series [23] was 245 nM; in series [24] it was 3.8 nM. Further, the Activity in the series on Plasma [31] and in the series with Plasma [32] was above 99.5% each time.
For `Cc1ccnc2c1NC(=O)c1cccnc1N2C1CC1` [NEVIRAPINE], the “fold change (FC)” value in series [1] was found to be 1.25; in series [2], 0.4; in series [3] it was 0.67; in [4] it was 0.94; in series [5] it was 0.83; in series [6], 0.7. The “fold change (FC)” value in [7] amounted to 0.35; in series [8], 0.73; in series [9] it was 1.25; in series [10], 0.13; in [11], 1.05; in series [12], 0.49. In addition, the “fold change (FC)” value in series [13] came out at 0.32. In addition, the EC95 in [17] is above 8000 nM; in [18], above 8000 nM; in series [19] it was above 8000 nM; in [20] it was 464 nM; in series [21], above 8000 nM; in series [22], above 8000 nM. The 95% effect concentration (EC95) is above 8000 nM in series [23] and 438 nM in series [24].
